The test system of one experiment is K562. Briefly: Antiproliferative activity against human K562 cells assessed as growth inhibition after 48 hrs by MTS-PMS assay. Type of experiment: functional, cell-based. In a few lines:
(§1)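 Cells at 2.5-5.0 × 10^4 per 200 µL were exposed to compounds (0-50 µM) for 48 h at 37 °C, 5% CO₂. MTS (2.0 mg/ml) and PMS (0.92 mg/ml), mixed 10:1, were added for 3 h at 37 °C, and A490 was read. Background was subtracted, viability was taken as a % of untreated, and IC50 was found by graphic extrapolation.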

The nature of experiment [1]: Antiproliferative activity against human L-132 cells assessed as growth inhibition after 48 hrs by MTS-PMS assay. Type of experiment: cell-based, L132. The gist of the method:
as §1

The subject of the next experiment is THP-1. Briefly: Antiproliferative activity against human THP1 cells assessed as growth inhibition after 48 hrs by MTS-PMS assay. Type of experiment: functional, cell-based. In a few lines:
as §1

The test system of experiment [2] is U-937. Briefly: Antiproliferative activity against human U937 cells assessed as growth inhibition after 48 hrs by MTS-PMS assay. Type of experiment: functional, cell-based. The gist of the method: as §1
Experiment [3] is described as follows: Antiproliferative activity against mouse NIH/3T3 cells assessed as growth inhibition after 48 hrs by MTS-PMS assay. Type of experiment: cell-based, NIH3T3. The gist of the method: as §1
Experiment [4] deals with U-937. Kind of experiment: Induction of apoptosis in human U937 cell assessed as late apoptotic cells at IC50 concentration after 24 hrs using Annexin V-FITC staining by flow cytometry relative to untreated control. Type of experiment: functional.
Experiment [5] concerns U-937. Kind of experiment: Induction of apoptosis in human U937 cell assessed as early apoptotic cells at IC50 concentration after 24 hrs using Annexin V-FITC staining by flow cytometry relative to untreated control. Type of experiment: functional.
The test system of experiment [6] is U-937. Briefly: Induction of apoptosis in human U937 cell assessed as pre-necrotic cells at IC50 concentration after 24 hrs using Annexin V-FITC staining by flow cytometry relative to untreated control. Type of experiment: functional.
Experiment [7] has as its system U-937. Kind of experiment: Induction of apoptosis in human U937 cell assessed as formation of apoptotic bodies with membrane blebbing at IC50 concentration after 24 hrs using Hoechst 33258 staining by confocal microscopic analysis. Type of experiment: functional, cell-based.
[8] abbreviates: Homo sapiens, K562, 48 h, read-out: IC50.
Where [9] appears, read: Homo sapiens, L132, 48 h, read-out: IC50.
The mark [10] stands for this setting: Homo sapiens, THP-1, 48 h, read-out: IC50.
The mark [11] stands for this setting: Homo sapiens, U-937, 48 h, read-out: IC50.
Setting [12] is: Mus musculus, NIH3T3, 48 h, read-out: IC50.

These results are taken from ChEMBL document CHEMBL1287702, “Synthesis, cytotoxicity, and structure-activity relationship (SAR) studies of andrographolide analogues as anti-cancer agent” (Bioorg Med Chem Lett, 2010).

Active and inactive are the calls of the source. No cut-off for these calls is given here.

Consider `C=C1CC[C@@H]2[C@]3(C)COC(C)(C)O[C@@H]3CC[C@@]2(C)[C@@H]1C/C=C1/C(=O)OC[C@H]1OC(=O)CCCC(=O)O`, for which the half-maximal inhibitory concentration (IC50) in the experiment with K562 (setting [8]) amounted to 36.5 µM; in [1] (setting [9]), 15.1 µM; in the experiment on THP-1 (setting [10]) it was 26.2 µM; in the experiment on U-937 [2] (setting [11]), 15.6 µM.

With `C=C1CC[C@@H]2[C@](C)(CO)[C@H](O)CC[C@@]2(C)[C@@H]1CCC1C(=O)OC[C@H]1OC(=O)CCC(=O)O` (stereo partly specified), the IC50 entry with U-937 [2] (u-937) is “Not Active”.

`C=C1CC[C@@H]2[C@]3(C)COC(C)(C)O[C@@H]3CC[C@@]2(C)[C@@H]1C/C=C1/C(=O)OC[C@H]1OC(=O)c1ccccc1C(=O)O`: the IC50 with K562 (setting [8]) was 26.9 µM; in experiment [1] (setting [9]) it was 18.8 µM; in the experiment with THP-1 (setting [10]) it was 12.2 µM; in experiment [3] (setting [12]), 16 µM; in the experiment with U-937 [2] (setting [11]) it was 14.6 µM.

On to `C=C1CC[C@@H]2[C@](C)(CO)[C@H](O)CC[C@@]2(C)[C@@H]1C/C=C1/C(=O)OC[C@H]1OC(=O)CCC(=O)O`, for which the Activity in the experiment on U-937 [4] is recorded as 27.25%; in the experiment with U-937 [5], 18.77%; in the experiment with U-937 [6], 2.51%. For the same compound, the IC50 in the experiment on K562 (setting [8]) came to 25.3 µM; in experiment [1] (setting [9]), 8.5 µM; in the experiment with THP-1 (setting [10]) it was 5.84 µM; in experiment [3] (setting [12]) it was 10.2 µM; with U-937 [2] (setting [11]), 5.47 µM. In addition, the result in the experiment with U-937 [7] was Active.

With `C=C1CC[C@@H]2[C@]3(C)COC(C)(C)O[C@@H]3CC[C@@]2(C)[C@@H]1C/C=C1/C(=O)OC[C@H]1OC(=O)CCC(=O)O`, the IC50 in the experiment with K562 (setting [8]) turned out to be 31.4 µM; in [1] (setting [9]), 21.7 µM; in the experiment on THP-1 (setting [10]) it was 10 µM; in [3] (setting [12]), 36.7 µM; with U-937 [2] (setting [11]), 19.5 µM.

Regarding `C=C1CC[C@@H]2[C@](C)(CO)[C@H](O)CC[C@@]2(C)[C@@H]1C/C=C1/C(=O)OC[C@H]1OC(=O)c1ccccc1C(=O)O`, the IC50 with K562 (setting [8]) was 41.1 µM; in experiment [1] (setting [9]) it was 10.9 µM; in the experiment with THP-1 (setting [10]), 5.68 µM; in [3] (setting [12]) it was 8.01 µM; in the experiment on U-937 [2] (setting [11]), 6.27 µM.

Take `C=C1CC[C@@H]2[C@](C)(CO)[C@H](O)CC[C@@]2(C)[C@@H]1C/C=C1/C(=O)OC[C@H]1OC(=O)/C=C\C(=O)O`: the IC50 with K562 (setting [8]) was 42 µM; in experiment [1] (setting [9]), 12.8 µM; in the experiment with THP-1 (setting [10]) it was 7.77 µM; in [3] (setting [12]), 11.3 µM; with U-937 [2] (setting [11]) it was 9.72 µM.

On to `C=C1CC[C@@H]2[C@](C)(CO)[C@H](O)CC[C@@]2(C)[C@@H]1CCC1C(=O)OC[C@H]1OC(=O)c1ccccc1C(=O)O` (stereo partly specified), for which the 50% inhibitory concentration (IC50) entry (with K562 (k562); in [1] (l132); with THP-1 (thp-1); in experiment [3] (nih3t3); in the experiment with U-937 [2] (u-937)) was “Not Active” throughout.

`C=C1CC[C@@H]2[C@](C)(CO)[C@H](O)CC[C@@]2(C)[C@@H]1C/C=C1/C(=O)OC[C@H]1O` [ANDROGRAPHOLIDE]: the IC50 was determined as 41.9 µM in the experiment on K562 (setting [8]); 53.8 µM in experiment [1] (setting [9]); 6.69 µM in the experiment with THP-1 (setting [10]); 44.5 µM in [3] (setting [12]); 12.9 µM with U-937 [2] (setting [11]).

Take `C=C1CC[C@@H]2[C@](C)(CO)[C@H](O)CC[C@@]2(C)[C@@H]1CCC1C(=O)OC[C@H]1OC(=O)CCCC(=O)O` (stereo partly specified): the half-inhibitory concentration (IC50) result (in the experiment on K562 (k562); in [1] (l132); in the experiment on THP-1 (thp-1); in experiment [3] (nih3t3); in the experiment with U-937 [2] (u-937)) was “Not Active” each time.

As to `C=C1CC[C@@H]2[C@](C)(CO)[C@H](O)CC[C@@]2(C)[C@@H]1C/C=C1/C(=O)OC[C@H]1OC(=O)CCCC(=O)O`, the IC50 in the experiment on K562 (setting [8]) was 19.6 µM; in experiment [1] (setting [9]), 19.5 µM; in the experiment on THP-1 (setting [10]), 7.53 µM; in experiment [3] (setting [12]), 22.1 µM; in the experiment on U-937 [2] (setting [11]), 9.76 µM.

Regarding `C=C1CC[C@@H]2[C@](C)(CO)[C@H](O)CC[C@@]2(C)[C@@H]1CCC1C(=O)OC[C@H]1OC(=O)/C=C\C(=O)O` (stereo partly specified), the half-maximal inhibitory concentration (IC50) entry (in the experiment on K562 (k562); in experiment [1] (l132); in the experiment on THP-1 (thp-1); in experiment [3] (nih3t3); in the experiment on U-937 [2] (u-937)) was “Not Active” throughout.

On to `C=C1CC[C@@H]2[C@]3(C)COC(C)(C)O[C@@H]3CC[C@@]2(C)[C@@H]1C/C=C1/C(=O)OC[C@H]1OC(=O)/C=C\C(=O)O`, for which the IC50 in experiment [1] (setting [9]) was determined as 31.1 µM; with THP-1 (setting [10]), 14.8 µM.
